Measurements taken from ChEMBL document CHEMBL4011639, “Discovery of Novel Nucleotide Prodrugs with Improved Potency Against HCV Variants Carrying NS5B S282T Mutation” (J Med Chem, 2017).

How the values were obtained:
[1] = target: Adenosine 5'-monophosphoramidase HINT1 (Homo sapiens, UniProt P49773); test: Drug metabolism in human HuH7 cells assessed as HINT1-mediated ((2R,3R,4R,5R)-5-(4-butyramido-2-oxopyrimidin-1(2H)-yl)-4-fluoro-3-hydroxy-4-methyltetrahydrofuran-2-yl)methyl dihydrogen phosphate metabolite formation at 50 uM after 48 hrs by LC/MS/MS analysis; format: ADME, cell-based
Summary of the method: (§1)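 Huh-7 cells plated at 0.35 million/mL in DMEM with 10% FBS (about 1 million per well at dosing) and grown 18 h. At each time point cells were washed with cold saline and lysed in methanol with internal standard. Semiquantified by LC/MS/MS MRM as Δ mean peak-area ratio relative to t0.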

[2] = Half life in human plasma […] by LC/MS/MS analysis; format: ADME, cell-free
Summary of the method: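 Pooled human plasma adjusted to pH 7.4 and prewarmed, then spiked to 2 μM final from a 200 μM DMSO working solution, in duplicate. Sampled at 0, 10, 30, 60 and 120 min and quenched with acetonitrile containing tolbutamide and buspirone. LC/MS/MS (MRM) peak area ratios; ke from linear regression of the initial linear phase, t1/2 = ln2/ke.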

[3] = AUC (0 to infinity) in Beagle dog at 150 mg/kg, administered via oral gavage measured up to 24 hrs post dose by LC/MS/MS analysis; format: ADME, organism-based, Canis lupus familiaris; parameters: dose 150 mg/kg, route oral, time infinity; settings: in vivo
Summary of the method: (§2)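 Beagle dogs, 3 per sex, given a single oral gavage dose of 150 mg/kg in 20% w/v hydroxypropyl-β-cyclodextrin in water, 2.5 mL/kg. K2EDTA blood taken by venipuncture at 0.5, 0.75, 1, 2, 4, 6, 8, 12 and 24 h. Plasma extracted with ice-cold acetonitrile, then LC/MS/MS in positive MRM mode with zolpidem as internal standard. Noncompartmental analysis; mean ± SD.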

[4] = Tmax in Beagle dog at 150 mg/kg, administered via oral gavage measured up to 24 hrs post dose by LC/MS/MS analysis; format: ADME, organism-based, Canis lupus familiaris; settings: in vivo; summary of the method: as §2
[5] = test system: Hepatitis C virus subtype 1b; test: Ratio of EC50 for HCV genotype 1b replicon NS5B S282T mutant to EC50 for wild type HCV genotype 1b replicon NS5B
Summary of the method: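 Huh7 cells carrying wild-type or S282T mutant HCV genotype 1b replicon, 8000 cells per well, exposed to 3-fold compound dilution series (0.5% DMSO final, duplicates) for 72 h at 37 °C, 5% CO2. Replicon activity read by Bright-Glo luciferase luminescence. EC50 averaged from duplicate determinations; ratio taken as S282T EC50 over wild-type EC50.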

Canis familiaris = test: Toxicity in Beagle dog at 150 mg/kg, administered via oral gavage measured up to 24 hrs post dose; format: organism-based, Canis lupus familiaris; settings: in vivo
Summary of the method: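 Six Beagle dogs (three male, three female) given one oral gavage dose of 150 mg/kg in 20% w/v hydroxypropyl-β-cyclodextrin in water. Animals watched for clinical symptoms and adverse events while plasma was sampled over 24 h.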

[6] = Drug metabolism in human HuH7 cells assessed as ((2R,3R,4R,5R)-4-fluoro-3-hydroxy-5-(4-hydroxy-2-oxo-3,4-dihydropyrimidin-1(2H)-yl)-4-methyltetrahydrofuran-2-yl)methyl tetrahydrogen triphosphate metabolite formation at 50 uM after 48 hrs by LC/MS/MS analysis; format: ADME, cell-based; settings: huh-7, 48 h; summary of the method: as §1
Mus musculus [7] = test: Subacute toxicity in ICR mouse assessed as weight change in liver at 100 to 1000 mg/kg, administered once a day via oral gavage for 14 days; format: organism-based; settings: in vivo, 336 h
Summary of the method: (§3)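 ICR mice, 22−25 g, 5 per sex per group, gavaged daily for 14 days at 100, 500 or 1000 mg/kg in 30% PEG400/30% Tween 20/20% corn oil/20% water, with a vehicle control group. Observed daily for body weight change, skin and fur, inflammation and necrosis. Animals anesthetized on day 15; organ weights (liver, kidney) taken. Serum SGOT/SGPT compared with controls.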

[8] = Half life in Beagle dog at 150 mg/kg, administered via oral gavage measured up to 24 hrs post dose by LC/MS/MS analysis; format: ADME, organism-based, Canis lupus familiaris; settings: in vivo; summary of the method: as §2
Mus musculus [9] = test: Acute toxicity in ICR mouse assessed as body weight loss at 150 to 1800 mg/kg, administered via oral gavage measured once a day over 14 days; format: organism-based; settings: in vivo, 336 h
Summary of the method: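 ICR mice, 22−25 g, 5 per sex per group. Single oral gavage at 150, 500, 1200 or 1800 mg/kg in vehicle of 30% PEG400/30% Tween 20/20% corn oil/20% water, with a vehicle control. Mortality, morbidity, clinical signs and body weight change recorded once daily for 14 days.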

[10] = Cmax in Beagle dog at 150 mg/kg, administered via oral gavage measured up to 24 hrs post dose by LC/MS/MS analysis; format: ADME, organism-based, Canis lupus familiaris; parameters: dose 150 mg/kg, route oral; settings: in vivo; summary of the method: as §2
Mus musculus [11] = test: Subacute toxicity in ICR mouse assessed as weight change in kidney at 100 to 1000 mg/kg, administered once a day via oral gavage for 14 days; format: organism-based; settings: in vivo, 336 h; summary of the method: as §3
[12] = Drug metabolism in human HuH7 cells assessed as nucleoside diphosphate kinase-mediated ((2R,3R,4R,5R)-5-(4-amino-2-oxopyrimidin-1(2H)-yl)-4-fluoro-3-hydroxy-4-methyltetrahydrofuran-2-yl)methyl tetrahydrogen triphosphate metabolite formation at 50 uM after 48 hrs by LC/MS/MS analysis; format: ADME, cell-based; summary of the method: as §1
Mus musculus [13] = test: Subacute toxicity in ICR mouse assessed as effect on tubules at 100 to 1000 mg/kg, administered once a day via oral gavage for 14 days by hematoxylin/eosin-staining based microscopic analysis; format: organism-based; settings: in vivo, 336 h
Summary of the method: (§4)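 Same 14-day daily oral gavage design as the subacute study (ICR mice, 5 per sex per group, 100/500/1000 mg/kg or vehicle). Liver and kidney taken after anesthesia on day 15, processed routinely, cut as 5 μm paraffin sections, stained with hematoxylin and eosin and examined microscopically.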

[14] = Acute toxicity in ICR mouse administered as a single dose via oral gavage and observed over 14 days; settings: in vivo
Mus musculus [15] = test: Subacute toxicity in ICR mouse assessed as effect on renal architecture at 100 to 1000 mg/kg, administered once a day via oral gavage for 14 days by hematoxylin/eosin-staining based microscopic analysis; format: organism-based; settings: in vivo, 336 h; summary of the method: as §4
Mus musculus [16] = test: Subacute toxicity in ICR mouse assessed as mortality at 100 to 1000 mg/kg, administered once a day via oral gavage for 14 days; format: organism-based; settings: in vivo, 336 h; summary of the method: as §3
Mus musculus [17] = test: Subacute toxicity in ICR mouse assessed as effect on glomerulus at 100 to 1000 mg/kg, administered once a day via oral gavage for 14 days by hematoxylin/eosin-staining based microscopic analysis; format: organism-based; settings: in vivo, 336 h; summary of the method: as §4
Mus musculus [18] = test: Subacute toxicity in ICR mouse assessed as alteration in basic levels of SGOT at 100 to 1000 mg/kg, administered once a day via oral gavage for 14 days; format: organism-based; settings: in vivo, 336 h; summary of the method: as §3
[19] = Inhibition of wild type NS5B in HCV genotype 1b replicon expressed in human HuH7 cells after 72 hrs by bright Glo-luciferase reporter gene assay; format: cell-based, Hepatitis C virus subtype 1b; settings: Hepatitis C virus, Huh-7, 72 h
Summary of the method: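 Huh7 cells carrying HCV genotype 1b replicon, 8000 per well, in duplicate 3-fold dilution series with 0.5% DMSO final; 72 h at 37 °C, 5% CO2. Viability read by Cell Titer-Fluor fluorescence after 5 min; replicon inhibition read by Bright-Glo luciferase luminescence in the same wells. EC50 and CC50 come from curve fitting.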

Chain of Adenosine 5'-monophosphoramidase HINT1 (P49773 whole entry): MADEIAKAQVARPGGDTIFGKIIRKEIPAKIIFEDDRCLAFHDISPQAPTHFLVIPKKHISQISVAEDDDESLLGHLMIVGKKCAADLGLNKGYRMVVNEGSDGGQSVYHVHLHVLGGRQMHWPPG

## CCCC(=O)Nc1ccn([C@@H]2O[C@H](CO[P@@](=O)(N[C@@H](C)C(=O)OC(C)C)Oc3ccccc3)[C@@H](O)[C@@]2(C)F)c(=O)n1
[1]
  Drug metabolism: Metabolite_Notdetected
[2]
  half-life: > 3.85 h
[3]
  AUC(0-inf): 411 ng·h/mL
[4]
  Tmax: 0.9 h
[5]
  Ratio EC50: 3.2
Canis familiaris
  Activity: Non-Toxic
[6]
  Drug metabolism: Metabolite_Notdetected
Mus musculus [7]
  Activity: Non-Toxic
[8]
  half-life: 14.2 h
Mus musculus [9]
  Activity: Non-Toxic
[10]
  Cmax: 51.3 ng/mL
Mus musculus [11]
  Activity: Non-Toxic
[12]
  Drug metabolism: Metabolite_Detected
Mus musculus [13]
  Activity: Non-Toxic
[14]
  NOAEL at 336 h: > 1800 mg/kg
Mus musculus [15]
  Activity: Non-Toxic
Mus musculus [16]
  Activity: Non-Toxic
Mus musculus [17]
  Activity: Non-Toxic
Mus musculus [18]
  Activity: Non-Toxic
[19]
  EC50: 240 nM
